PMC5563258 (Journal of medicinal chemistry, 2017)

Assays:
D3R [1] = target: T1, D3R (Homo sapiens, UniProt P35462); details: BRET assay; cited from earlier work
D3R [2] = target: T1, D3R; experiment: β-arrestin recruitment assay; assay type: cell-based; details: Figure 2
Procedure, shortened: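 HEK293T cells were transiently transfected (polyethylenimine) with D3R–Rluc8 (C-terminal), mVenus–β-arrestin 2 (N-terminal) and GRK2, and assayed ~48 h later. Cells in PBS + 5 mM glucose got coelenterazine H (5 µM) for 8 min, then test compound (final 10 pM–100 µM). BRET1 (510–540/485 nm) was read at 30 min, normalized to vehicle (0%) and dopamine (100%), and fitted sigmoidally.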

D3R [3] = target: T1, D3R; experiment: Go BRET activation assay; assay type: cell-based; details: for Functional efficacy class: Go BRET activation assay, Figure 1
[4] = dogs; cited from earlier work

T1 sequence (P35462 whole entry): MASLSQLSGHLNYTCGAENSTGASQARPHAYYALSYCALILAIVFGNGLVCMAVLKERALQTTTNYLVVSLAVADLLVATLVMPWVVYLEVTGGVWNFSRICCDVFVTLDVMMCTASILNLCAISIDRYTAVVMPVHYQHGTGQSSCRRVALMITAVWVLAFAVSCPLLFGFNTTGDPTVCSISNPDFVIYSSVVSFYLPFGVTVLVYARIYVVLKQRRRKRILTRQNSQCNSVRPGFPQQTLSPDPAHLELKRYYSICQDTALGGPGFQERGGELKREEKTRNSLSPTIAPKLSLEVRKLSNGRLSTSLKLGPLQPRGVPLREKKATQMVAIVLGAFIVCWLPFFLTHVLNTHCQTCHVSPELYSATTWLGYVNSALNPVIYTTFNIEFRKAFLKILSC

Q: For `Clc1cccc(N2CCNCC2)c1Cl` [2,3-diCl-phenylpiperazine, 1-(2,3-dichlorophenyl)piperazine], which “Emax (% of dopamine efficacy)” value (D3R [1]) is on record?
A: 57.3%

Q: Which Functional efficacy class (D3R [2]) does the source give for `O=C(NCC[C@@H](O)CN1CCN(c2cccc(Cl)c2Cl)CC1)c1cnc2ccccc2c1` [(R)-4, (R)-N-(4-(4-(2,3-Dichlorophenyl)piperazin-1-yl)-3-hydroxybutyl)quinoline-3-carboxamide] here?
A: antagonists

Q: With `O=C(NCC[C@@H](O)CN1CCN(c2cccc(Cl)c2Cl)CC1)c1cc2ccccc2[nH]1` [(R)-9] as the compound, how does the Functional efficacy class (D3R [2]) read?
A: antagonists

Q: Which results are given for `O=C(NCC[C@H](O)CN1CCN(c2cccc(Cl)c2Cl)CC1)c1cnc2ccccc2c1` [(S)-4, (S)-N-(4-(4-(2,3-Dichlorophenyl)piperazin-1-yl)-3-hydroxybutyl)quinoline-3-carboxamide]?
A: Functional efficacy class (D3R [3]): partial agonists; Functional efficacy class (D3R [2]): partial agonists

Q: What does the source list for `CC[C@H](O)CN1CCN(c2cccc(Cl)c2Cl)CC1` [(S)-6, (S)-1-(4-(2,3-Dichlorophenyl)piperazin-1-yl)butan-2-ol]?
A: Functional efficacy class (D3R [3]): partial agonists; Functional efficacy class (D3R [2]): partial agonists

Q: With `O=C(NCC[C@H](O)CN1CCN(c2cccc(Cl)c2Cl)CC1)c1cc2ccccc2[nH]1` [(S)-9] as the compound, how does the Functional efficacy class (D3R [3]) read?
A: partial agonists

Q: What about the Functional efficacy class (D3R [2]) of the same compound?
A: partial agonists

Q: For `O=C(NCCCCN1CCN(c2cccc(Cl)c2Cl)CC1)c1cc2ccccc2[nH]1` [Compound 10], which Emax (D3R [3]; HEK-293T, read-out: Emax (% of dopamine efficacy)) is on record?
A: 16%

Q: For `Cc1ncoc1-c1nnc(SCCCN2CC3CC3(c3ccc(C(F)(F)F)cc3F)C2)n1C` (centres unmarked) [GSK598,809, 1-(2-fluoro-4-trifluoromethyl-phenyl)-3-{3-[4-methyl-5-(4-methyl-oxazol-5-yl)-4H-[1,2,4]triazol-3-ylsulfanyl]-propyl}-3-aza-bicyclo[3.1.0]hexane], which “Effect on cocaine-mediated increases in blood pressure and heart rate” value [4] is on record?
A: potentiate cocaine-mediated increases in blood pressure and heart rate
